From the RNAGym collection of RNA variant scans (doi:10.1126/science.aae0568) come the findings set out here.

Variants at the floor of the assay were thinned out.

B1: tRNA (parent)
chain: GUUCCGUUGGCGUAAUGGUAACGCGUCUCCCUCCUAAGGAGAAGACUGCGGGUUCGAGUCCCGUACGGAACG

In this data set the parent is B1. Briefly: yeast fitness relative to wild type (ratio to wild type); higher = fitter; tRNA-Arg(CCU), competitive growth, 37 C, YPD. The method in brief:
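The tRNA-Arg(CCU) gene variants were made by chemical synthesis with a 3% per-site mutation rate at 69 sites and inserted at the native genomic locus of Saccharomyces cerevisiae. After pooling, the strains were competed in YPD at 37°C for 24 hours in six parallel replicates. Gene amplicons from the start population and each end population were read by 100-nucleotide paired-end sequencing, and Darwinian fitness relative to wild type was taken from genotype frequency changes. Genotypes needed ≥ 100 starting reads, and estimates < 0.5 were set to 0.5.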
Turning to GUUCCGUUGGCGUAAUGGUAACGCGUCUCGCACCUAAGGAGAAGACUACGGGUUCGAGUCCCGUACCGAACG, the yeast fitness was 0.568.

As to GUUCCGUUGGCGUAAUGGUAACGCGUCUCGCUCCUAAGGAGAAGACUGCGGGUGCGAGUCCCGUACGGAACG, the yeast fitness was not above 0.5.

Take GUUCCGUUGGCGUAAUGGUAACGCGUCUCGCUCCUAAGGAGAAGACUGCGGGUCCGAGUCCCGUACGGAACG: the yeast fitness was 0.568.

For the variant GUUCCGUUGGCGUAAUGGUAACGCGUCUCUCUCCUCAGGAGAAGACUGCGGAUUGGAGUCCCGUACGGAACG, the yeast fitness is not above 0.5.

For GUUCCGUUGGCGUAAUGGUAACGCGUCUCGCUCCUAAGGAGAAGACUGCGGGUUCAUGUCCCGUACGGAACG, the yeast fitness is not above 0.5.

Take GUUCCGUUGGCGUAAUGGUAACGCGUCUCGCUCCCAAGGAGAAGACUGCGGGUUCGAGUCCCGUACGGAACG: the yeast fitness is not above 0.5.

As for GUUCCGUUGGCGUAAUGGUAACGCGUCUCGCUCCUAAGGACAAGACUGCGGGUUCGAGUCCCGUACGGAACG, the yeast fitness stood at 0.616.

Turning to GUUCCGUUGGCGUAAUGGUAACGCGUCUCGCCCCUAAGGAGAAGACUGCCGGUUCGAGUCCCGUACGGAACG, the yeast fitness is not above 0.5.

With GUUCCGUUGGCGUAAUGGUAACGCGUCUCGCUCCUAAGGAGAAGACUGCGGGUUCGAAUCCCGUACGGAACG, the yeast fitness worked out at 0.678.

Regarding GUUCCGUUGGCGUAAUGGUAACGCGUCUCUCUCCUGAGGAGAAGACUGCGGGUUCGAGUCCCGUACGGAACG, the yeast fitness stood at 0.927.

Regarding GUUCCGUUGGCGUAAUGGUAACGCGUCUCUCUCCUUAGGAGAAGACUGCGGGUUCGAGUCCCGUACGGAACG, the yeast fitness is 0.57.

Take GUUCCGUUGGCGUAAUGGUAACGCGUCUCUCUCCUCAGGAGAAGACUGCGGGUUCGAGUCCCGUACGGAACG: the yeast fitness is 0.566.

Regarding GUUCCGUUGGCGUAAUGGUAACGCGUCUCGCUCCUAAGGAGAAGACUGCGGGUUCGAGUCCCGUACCGAACG, the yeast fitness is 0.637.

On to GUUCCGUUGGCGUAAUGGUAACGCGUCUCGCUCCUAAGGAGAAGACUGCGGGUUCGAGUCCCAUACGGAUCG, for which the yeast fitness is not above 0.5.

Take GUUCCGUUGGCGUAAUGGUAACGCGUCUCUCUCCUAGGGAGAAGACUGCGGGUUCGAGUCCCGUACGGACCG: the yeast fitness stood at 0.59.

Regarding GUUCCGUUGGCGUAAUGGUAACGCGUCUCGCUCCUAAGGAGAAGACUCCGGAUUCGAGUCCCGUACUGAACG, the yeast fitness was not above 0.5.

Turning to GUUCCGUUGGCGUAAUGGUAACGCGUCUCGCUCCUAAGGAGAAGACUGCGGCUUCGAGUCCUGUACGGAACG, the yeast fitness is not above 0.5.

For the variant GUUCCGUUGGCGUAAUGGUAACGCGUCUCGCUCCUAAGGAGAAGACUGCGGAUUCGAGUCCCGUACGGAACG, the yeast fitness was 0.605.

Regarding GUUCCGUUGGCGUAAUGGUAACGCGUCUCGCUCCUAAGGAGAAGACUGCGGCUUCGAGUCCCGUACGGAACG, the yeast fitness was determined as 0.512.

On to GUUCCGUUGGCGUAAUGGUAACGCGUCUCGCUCCUAAGGAGAAGACCGCGGGUUCGAGUCCCAUACAGAACG, for which the yeast fitness was not above 0.5.

In the case of GUUCCGUUGGCGUAAUGGUAACGCGUCUCUCUCCUGAGGAGAAAACUGCGGGUUCGAGUCGCGUACGGAACG, the yeast fitness is not above 0.5.

Turning to GUUCCGUUGGCGUAAUGGUAACGCGUCUCGCUCCUAAGGAGAAGACUGCGGGGUCGAGUCCCAUACGGAACG, the yeast fitness is not above 0.5.

As for GUUCCGUUGGCGUAAUGGUAACGCGUCUCGCUCCUAAGGAGAAGACCGCGGGUUCGAGUCCCGUAUGGAACG, the yeast fitness was found to be 0.634.

In the case of GUUCCGUUGGCGUAAUGGUAACGCGUCUCGCUCCUAAGGAGAAGACUGCGGGUUCGAGCCCCGUUCGGAACG, the yeast fitness worked out at 0.528.

For GUUCCGUUGGCGUAAUGGUAACGCGUCUCGCUCCUAAGGAGAAGACUGCGGGUUCGAGUCCCGCACGGAACG, the yeast fitness is 0.626.

With GUUCCGUUGGCGUAAUGGUAACGCGUCUCUCUCCUAUGGAGAAGACUGCGGAUUCGAGUCGCGUACGGAACG, the yeast fitness was not above 0.5.

In the case of GUUCCGUUGGCGUAAUGGUAACGCGUCUCGCUCCUAAGGAGAAGACUGCGCGUUCGAGUCCCGUACGGAACG, the yeast fitness was not above 0.5.

In the case of GUUCCGUUGGCGUAAUGGUAACGCGUCUCGCUCCUAAGGAGAAGACUGCGAGUUCGAGUCCCGUACGGAACG, the yeast fitness is 0.566.

For the variant GUUCCGUUGGCGUAAUGGUAACGCGUCUCGCUCCAAAGGAGAAGACUGCGCGUUCGAGUCCCGUACGGAACG, the yeast fitness turned out to be 0.628.

Consider GUUCCGUUGGCGUAAUGGUAACGCGUCUCGCUCCUAAGGAGAAGACUGCGGGUUCAAGUCCCGUACGGAACG, for which the yeast fitness came to 0.75.

As to GUUCCGUUGGCGUAAUGGUAACGCGUCUCUCUCCUAAGGGGAAGACUGCGGGUUUGAGUCCCGCACGGAACG, the yeast fitness amounted to 0.646.

For GUUCCGUUGGCGUAAUGGUAACGCGUCUCGCUCCUAAGGAGAAGACUGCGGGUUCGACUCCCGUAGGGAACG, the yeast fitness was determined as 0.829.

Regarding GUUCCGUUGGCGUAAUGGUAACGCGUCUCUCUCCUAAGGAGCAGACUCCGGGUUCGAGUCCCGUACGGAACG, the yeast fitness is not above 0.5.

Take GUUCCGUUGGCGUAAUGGUAACGCGUCUCUCUCCUGGGGAGAAGACUGCGGGUUCGAGUCCCGUACGGAACG: the yeast fitness turned out to be 0.548.

Regarding GUUCCGUUGGCGUAAUGGUAACGCGUCUCGCUCCAAAGGAGAAGAUUGCGAGUUCAAGUCCCGUACGGAACG, the yeast fitness was not above 0.5.

For GUUCCGUUGGCGUAAUGGUAACGCGUCUCGCUCCCAAGGAGGAGACUGUGGGUUCAAAUCCCGUACGGACCG, the yeast fitness worked out at 0.591.

As for GUUCCGUUGGCGUAAUGGUAACGCGUCUCUCUCCUCAGGAGAAGACUGCGGGUUCGAGUCCCGUACGGUACG, the yeast fitness is not above 0.5.

In the case of GUUCCGUUGGCGUAAUGGUAACGCGUCUCUCUCCUAAGGCGCAGACUGCGGGUUCGAGUCCCGUACGUAACG, the yeast fitness was not above 0.5.
